ChEMBL document CHEMBL1146073, “A pyridazine series of alpha2/alpha3 subtype selective GABA A agonists for the treatment of anxiety” (J Med Chem, 2006)
Each block holds one compound with its values, some of them ahead of it. Activity calls are given as the source filed them. The rule behind the calls is not given here.

Assays:
Rattus norvegicus [1] = experiment: Anxiolytic activity in rat plus-maze assay at 1 mg/kg, po
Rattus norvegicus [2] = experiment: Anxiolytic activity in rat plus-maze assay at 1 mg/kg, po; format: functional, organism-based; parameters: dose 1 mg/kg
In short: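 Rats given vehicle (0.5% methyl cellulose) or compound orally; chlordiazepoxide 5 mg/kg ip as positive control. Placed on elevated plus maze 30 min after dosing; time on open arms recorded as anxiety index. Significance versus vehicle at p < 0.05; mean ± SEM, n = 16-18/group.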

[3] = biological target: T1, GABA-A receptor; anion channel (Rattus norvegicus) (UniProt O09028+P15431+P18506+P18508+P19969+P20236+P23574+P23576+P28471+P28473+P30191+P62813+P63079+P63138+Q91ZM7+Q9ES14); experiment: Receptor occupancy in vivo by displacement of [3H]Ro-151788 binding from GABA-A receptor in rat at 0.1 mg/kg, po; format: functional, organism-based; parameters: dose 0.1 mg/kg
In short: (§1)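 Rat in vivo occupancy measured by [3H]Ro 15-1788 binding after oral dosing. Rats taken as a subgroup after the plus-maze trial, i.e. 30 min post-dose or later. ED50 derived from dose-dependent occupancy. Mean ± SEM, n = 5-10/group.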

[4] = Half life in Rhesus monkey; format: ADME, organism-based, Macaca mulatta; settings: in vivo
In short: (§2)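 Pharmacokinetics from six animals per species: three dosed iv and three dosed po.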

[5] = Oral bioavailability in Rhesus monkey; format: ADME, organism-based, Macaca mulatta; settings: in vivo
In short: as §2

[6] = biological target: T1, GABA-A receptor; anion channel (Rattus norvegicus); experiment: Receptor occupancy in vivo by displacement of [3H]Ro-151788 binding from GABA-A receptor in rat at 0.3 mg/kg, po; format: functional, organism-based; parameters: dose 0.3 mg/kg
In short: as §1

[7] = biological target: GABA-A receptor; alpha-5/beta-3/gamma-2 (Homo sapiens) (UniProt P18507+P28472+P31644); experiment: Efficacy against recombinant human GABA-Aalpha5 plus beta-3-gamma-2 expressed in L(tk-) cells by whole cell patch clamp method; format: functional, cell-based
In short: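 Whole-cell patch clamp on αxβ3γ2 receptors stably expressed in L(tk-) cells, measuring the effect on current evoked by an EC20-equivalent of GABA. Reported relative to full agonist chlordiazepoxide (=1.0), or as direct percent modulation of the EC20 control, with inverse agonism given as percent. Mean of at least four independent experiments.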

SMILES: Fc1cnc(-c2cc(-c3ccc(F)c(-c4ncc(F)cc4F)c3)cnn2)c(F)c1
Activity (Rattus norvegicus [1]): Active

Activity [3]: 57%
SMILES: Fc1cnc(-c2cc(-c3ccc(F)c(-c4ncccc4F)c3)cnn2)c(F)c1
Activity (Rattus norvegicus [2]): Active

half-life [4]: 504 min
bioavailability [5]: 46%
Activity [6]: 56%
Efficacy [7]: -5%
SMILES: Fc1cnc(-c2cc(-c3cnnc(-c4c(F)cncc4F)c3)ccc2F)c(F)c1
